Measurements as given in ChEMBL document CHEMBL4513216, “Probing the Open Global Health Chemical Diversity Library for Multistage-Active Starting Points for Next-Generation Antimalarials” (ACS Infect Dis, 2020).

Test: Toxicity liver stage against HepG2, at 10uM
Assay type: cell-based
Design: test concentration 10 uM, cell line HepG2-A16-CD81EGFP
Details: human, HepG2-A16-CD81EGFP cells; read-out: INHIBITION
Summary of the method: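 Uninfected HepG2-A16-CD81EGFP cells, 3 × 10^3 per well, 1536-well, plated on prespotted compound at 10 μM final, parasite-free screening media added to match infected plates; puromycin 10 μM positive, DMSO 0.5% negative; run in parallel with 48 h PbLuc assay at 37 °C, 5% CO2; viability by CellTiter-Glo luminescence, normalized to controls.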

Q: Which cytotoxicity at 10 µM does the source give for `O=C(NCC(F)(F)C(F)F)c1ccncc1` here?
A: 10.3%

Q: Which cytotoxicity at 10 µM does the source give for `O=C(C1CC=CC1)N1CC[C@@H]2O[C@H](COCC3CCOCC3)CC[C@@H]21` here?
A: -0.0499%

Q: For `O=C(c1ccc[nH]1)N1CCC2(CC1)COCCN(c1nccs1)C2`, which cytotoxicity at 10 µM is on record?
A: 12.8%

Q: With `COCC1CN(Cc2c(C)noc2C)Cc2cn(C)nc21` (stereo unspecified) as the compound, how does the cytotoxicity at 10 µM read?
A: 13.2%

Q: With `O=c1[nH]c2nc(N3CCCCCC3)ncc2c(=O)n1-c1cccc(F)c1` as the compound, how does the cytotoxicity at 10 µM read?
A: 6.39%

Q: Which cytotoxicity at 10 µM does the source give for `O=C(c1ccccn1)N1CCN(c2ccc(-c3cccnc3)nn2)CC1` here?
A: 2.84%

Q: For `Cn1nc(C(=O)NCc2ccc(F)cc2)c2c1CCS(=O)(=O)C2`, which cytotoxicity at 10 µM is on record?
A: 8.02%

Q: Which cytotoxicity at 10 µM does the source give for `Cc1nn(C(C)C)c2cnn(CC(=O)N3CCN(C)CC3)c12` here?
A: 9.51%

Q: For `CCn1nc(C)c2ncnc(NCCN3CCOCC3)c21`, which cytotoxicity at 10 µM is on record?
A: 8.93%

Q: For `CCC1CNCc2cc3c(C)ccc(C)c3nc2O1` (stereo unspecified), which cytotoxicity at 10 µM is on record?
A: -4.22%

Q: With `O=S(=O)(c1ccccc1Cl)N1CCCC(c2ncc[nH]2)C1` (stereo unspecified) as the compound, how does the cytotoxicity at 10 µM read?
A: 5.48%

Q: Which cytotoxicity at 10 µM does the source give for `Cc1noc(C)c1CS(=O)(=O)Cc1nc(C2CC2)no1` here?
A: 3.37%

Q: For `COC(=O)C1CN(Cc2nc(C(C)(C)C)cs2)C[C@@H](C)O1` (stereo partly specified), which cytotoxicity at 10 µM is on record?
A: -8.22%

Q: Which cytotoxicity at 10 µM does the source give for `COc1ccc(NC(C)C(=O)N2CCN(c3ccccc3)CC2)cn1` (stereo unspecified) here?
A: 9.75%

Q: For `Cc1nc(C(C)(C)NC(=O)Nc2ccncc2)no1`, which cytotoxicity at 10 µM is on record?
A: 9.32%

Q: With `Cc1n[nH]c(C2CN(CC(=O)NCCc3ccccc3)CCO2)n1` (stereo unspecified) as the compound, how does the cytotoxicity at 10 µM read?
A: 10.2%

Q: For `Fc1ccc(CN2CCCCC2Cn2cncn2)c2ncccc12` (stereo unspecified), which cytotoxicity at 10 µM is on record?
A: 6.95%

Q: With `Cc1nc(C)c(C(=O)N2CCCC(n3ccnc3C)C2)s1` (stereo unspecified) as the compound, how does the cytotoxicity at 10 µM read?
A: -5.19%

Q: For `CC(C)(C)CC(=O)NCC(=O)Nc1ccn(Cc2cccnc2)n1`, which cytotoxicity at 10 µM is on record?
A: 15.4%

Q: Which cytotoxicity at 10 µM does the source give for `CCN(Cc1ccc(F)cc1Cl)C1CCS(=O)(=O)C1` (stereo unspecified) here?
A: 14.9%

Q: Which cytotoxicity at 10 µM does the source give for `O=C(NCCC1CC1)NCc1cccc(-n2ccnc2)c1` here?
A: 19.7%

Q: For `CCCNC(=O)CCNC(=O)Cc1nc(-c2ccco2)oc1C`, which cytotoxicity at 10 µM is on record?
A: 23.7%

Q: Which cytotoxicity at 10 µM does the source give for `CS(=O)(=O)c1ccc(OCCNCc2cccc(F)c2)cc1` here?
A: -9.06%

Q: For `O=C(C1CCOC1)N1CC2(CCN(c3ccccc3)C2)C1` (stereo unspecified), which cytotoxicity at 10 µM is on record?
A: 9.88%

Q: With `CC(=O)N1CCO[C@@H]2CN(S(=O)(=O)c3cccs3)CC[C@@H]2C1` as the compound, how does the cytotoxicity at 10 µM read?
A: 7.66%

Q: With `Cn1ccc(C(=O)NC2CCC23CCN(C(=O)C2CCOCC2)CC3)c1` (stereo unspecified) as the compound, how does the cytotoxicity at 10 µM read?
A: -81.4%

Q: With `Cn1ccc(C(=O)NC2CCC23CCN(C(=O)c2cnccn2)CC3)c1` (stereo unspecified) as the compound, how does the cytotoxicity at 10 µM read?
A: -71.4%

Q: Which cytotoxicity at 10 µM does the source give for `CN1CCN(Cc2cccnc2)Cc2cccnc21` here?
A: -76.9%

Q: With `CC(C)Nc1ncnc2c1CCN(C(=O)Cc1cccs1)CC2` as the compound, how does the cytotoxicity at 10 µM read?
A: -80.9%

Q: For `Cc1cc(C(=O)N2CCCC(O)(CN3CCCC3)C2)ccc1Cl` (stereo unspecified), which cytotoxicity at 10 µM is on record?
A: 1.6%

Q: With `NCCc1nc(N(Cc2cncs2)C2CC2)c2ccccc2n1` as the compound, how does the cytotoxicity at 10 µM read?
A: -7.15%

Q: With `Cc1ccc(CN(C)Cc2cc(C3CC3)[nH]n2)c(O)n1` as the compound, how does the cytotoxicity at 10 µM read?
A: 4.11%

Q: For `Cc1n[nH]c(C)c1CNc1nc(-c2ccco2)nc2c1CCNCC2`, which cytotoxicity at 10 µM is on record?
A: -3.43%

Q: Which cytotoxicity at 10 µM does the source give for `O=C(CCN1CCCCO1)NCCSc1cnn[nH]1` here?
A: 0.956%

Q: For `CC(=O)N[C@@H](CC(C)C)C(=O)N1CCC(n2cc(C(C)(C)N)nn2)CC1`, which cytotoxicity at 10 µM is on record?
A: -11.7%

Q: With `Cc1nc(C(=O)N2CCC(c3nccn3Cc3ccncc3)CC2)cs1` as the compound, how does the cytotoxicity at 10 µM read?
A: -2.85%

Q: Which cytotoxicity at 10 µM does the source give for `C=C(C)COc1ccccc1CNCCc1c[nH]cn1` here?
A: -2.21%

Q: For `COc1cccc(Cn2ncc(N(C)CCc3ccccc3)cc2=O)c1`, which cytotoxicity at 10 µM is on record?
A: 2.93%

Q: Which cytotoxicity at 10 µM does the source give for `Cc1cccnc1CN1CCN(C(=O)CCn2ccccc2=O)CC1` here?
A: 3.34%

Q: For `Cc1cnccc1N1CCN(C(=O)CCCN2CCCCC2)CC1`, which cytotoxicity at 10 µM is on record?
A: 0.0879%

Q: Which cytotoxicity at 10 µM does the source give for `Cc1cc(C[C@@H]2COC[C@@H]2NC(=O)CN2CCOC2=O)on1` here?
A: -0.6%

Q: Which cytotoxicity at 10 µM does the source give for `CCn1c(N)nc2cc(C(=O)NCCc3sccc3C)cnc21` here?
A: -23.3%

Q: For `Cc1ccccc1N1CCCN(C(=O)CCCS(N)(=O)=O)CC1`, which cytotoxicity at 10 µM is on record?
A: -16%

Q: For `COc1ccccc1Oc1ncccc1CNC(=O)C(C)N1CCCC1` (stereo unspecified), which cytotoxicity at 10 µM is on record?
A: -5.39%

Q: With `Cc1cc(CC(=O)N2CCCC2c2nc(C(C)C)no2)on1` (stereo unspecified) as the compound, how does the cytotoxicity at 10 µM read?
A: -25.9%

Q: Which cytotoxicity at 10 µM does the source give for `CO[C@H]1CN(C(=O)c2ccc3oc(C)cc3c2)CC[C@@]12CCCO2` here?
A: 0.153%

Q: With `CC1CN(CC(=O)Nc2ccncc2)CCN1c1nccs1` (stereo unspecified) as the compound, how does the cytotoxicity at 10 µM read?
A: 29.5%

Q: For `Cc1nn(C)c(C)c1NC(=O)CN1CCN(c2nccs2)C(C)C1` (stereo unspecified), which cytotoxicity at 10 µM is on record?
A: -5.55%

Q: For `CCCc1noc(CN2CCC(c3ccnn3CCO)CC2)n1`, which cytotoxicity at 10 µM is on record?
A: -19.9%

Q: For `CC(c1cc(F)ccc1F)N(C)C(=O)NCc1ccnc(N(C)C)c1` (stereo unspecified), which cytotoxicity at 10 µM is on record?
A: -16.8%

Q: For `Cc1cnn(CC2CN(Cc3cccc(C(=O)N(C)C)c3)CCO2)c1` (stereo unspecified), which cytotoxicity at 10 µM is on record?
A: -1.73%

Q: For `COc1cc(CCC(=O)NCC2CCCN2C)ccc1OCC(F)(F)F` (stereo unspecified), which cytotoxicity at 10 µM is on record?
A: -5.99%

Q: For `O=C(CCNCC(F)(F)F)N1CCC(Nc2cccnn2)CC1`, which cytotoxicity at 10 µM is on record?
A: -1.5%

Q: With `CSc1nccn1-c1cccc(C(=O)NCC2CC2)c1` as the compound, how does the cytotoxicity at 10 µM read?
A: -10.6%

Q: Which cytotoxicity at 10 µM does the source give for `COCCN1CCC(NC(=O)C2(c3cc(C)cc(C)c3)CC2)CC1` here?
A: -4.37%

Q: Which cytotoxicity at 10 µM does the source give for `CC(C)c1nc2c(n1C)CCN(Cc1nc(-c3cccs3)no1)C2` here?
A: -10.1%

Q: Which cytotoxicity at 10 µM does the source give for `CCC1c2ccsc2CCN1C(=O)NCc1cc[nH]n1` (stereo unspecified) here?
A: -8.88%

Q: With `Cc1nc(C)n(CC2CCCN(CC(=O)Nc3c(C)n[nH]c3C)C2)n1` (stereo unspecified) as the compound, how does the cytotoxicity at 10 µM read?
A: 0.813%

Q: For `Cc1n[nH]c(C)c1NC(=O)CN1CCCC(CNC(=O)C(C)(C)C)C1` (stereo unspecified), which cytotoxicity at 10 µM is on record?
A: -4.64%

Q: Which cytotoxicity at 10 µM does the source give for `CN1CCOC(CNCc2cccc(OCC(F)(F)F)c2)C1` (stereo unspecified) here?
A: -6.44%

Q: For `O=C(Cc1c[nH]c2ccccc12)N1CCC(Nc2cccnn2)CC1`, which cytotoxicity at 10 µM is on record?
A: -5.08%

Q: With `Cc1cc(C(=O)NCC(C)N2CCc3ccccc32)no1` (stereo unspecified) as the compound, how does the cytotoxicity at 10 µM read?
A: -8.8%

Q: Which cytotoxicity at 10 µM does the source give for `O=C1CCCN1Cc1ncn2c1CN(Cc1cccs1)CCC2` here?
A: -84.1%

Q: For `Cn1ccnc1CN1CCC2(CCCN2c2ncccn2)CC1`, which cytotoxicity at 10 µM is on record?
A: 7.55%

Q: With `c1cnc(N2CCO[C@H]3[C@H](OCC4CCOCC4)CC[C@@H]32)nc1` as the compound, how does the cytotoxicity at 10 µM read?
A: 4.55%

Q: For `COc1cc(N2CCC3(CCCN3Cc3ccn(C)n3)CC2)ncn1`, which cytotoxicity at 10 µM is on record?
A: 4.89%

Q: With `Cc1noc(C)c1CN1CC[C@@H]2O[C@H](COCC(C)C)CC[C@@H]21` as the compound, how does the cytotoxicity at 10 µM read?
A: 8.28%

Q: Which cytotoxicity at 10 µM does the source give for `Cc1nc(CN2CCN(Cc3ccoc3)Cc3cccnc32)cs1` here?
A: -5.25%

Q: Which cytotoxicity at 10 µM does the source give for `CC(C)NC(=O)N1CCc2ncc(CN3CCOCC3)n2CC1` here?
A: 6.28%

Q: With `Cc1noc(C)c1CN1CCn2c(CN3CCN(C)CC3)cnc2C1` as the compound, how does the cytotoxicity at 10 µM read?
A: 8.98%

Q: For `Fc1ccc(CN2CCC3(CCN(Cc4nccs4)CC3)C2)cc1`, which cytotoxicity at 10 µM is on record?
A: 5.04%

Q: Which cytotoxicity at 10 µM does the source give for `CC(C)NC(=O)CC1COC2(CCN(Cc3ccccc3)CC2)C1` (stereo unspecified) here?
A: 6.38%

Q: Which cytotoxicity at 10 µM does the source give for `Cc1ccc(N2CC[C@H]3O[C@@H](C(=O)NCc4ccco4)CC[C@H]32)nn1` here?
A: 2.03%

Q: For `COCCN1CCCn2cnc(CN(C)C(C)C)c2C1`, which cytotoxicity at 10 µM is on record?
A: 6.53%

Q: With `O=C(NCc1cccnc1)[C@@H]1C[C@H]2[C@H](CCN2c2ncc(F)cn2)O1` as the compound, how does the cytotoxicity at 10 µM read?
A: -85.3%

Q: With `N#Cc1cccc(CN2CC[C@@H]3[C@@H]2CC(=O)N3CCN2CCCC2)c1` as the compound, how does the cytotoxicity at 10 µM read?
A: -84.4%

Q: For `c1cnc(N2CCC3(CCN(Cc4ccncc4)CC3)CC2)nc1`, which cytotoxicity at 10 µM is on record?
A: -1.85%

Q: With `O=C1NC2(CCN(CCO)CC2)CC1c1ccccc1` (stereo unspecified) as the compound, how does the cytotoxicity at 10 µM read?
A: -3.83%

Q: For `O=C(Cc1cccs1)N1CCC2(CC1)COCCN2CC1CC1`, which cytotoxicity at 10 µM is on record?
A: 4.98%

Q: With `CS(=O)(=O)N1C[C@H]2CC[C@@H](C1)N(C(=O)Cn1nc3ccccc3n1)C2` as the compound, how does the cytotoxicity at 10 µM read?
A: 10.8%

Q: With `CN(C)C(=O)N1C[C@H]2CC[C@@H](C1)N(Cc1ccc3nsnc3c1)C2` as the compound, how does the cytotoxicity at 10 µM read?
A: -6.69%
